According to ChEMBL document CHEMBL1148770, “Conformation-activity relationship of neuropeptide S and some structural mutants: helicity affects their interaction with the receptor” (J Med Chem, 2007):
Square brackets hold non-standard residues; d marks the D form. Peptide text beside a SMILES is read from it. Aib = CC(C)(N)C(=O)O

What was measured:
[1] = biological target: T1, Neuropeptide S receptor (Mus musculus) (UniProt Q8BZP8); assay: Agonist activity at mouse recombinant NPSR expressed in HEK293 cells assessed as calcium mobilization relative to baseline; type: functional, cell-based
T1 sequence (whole entry): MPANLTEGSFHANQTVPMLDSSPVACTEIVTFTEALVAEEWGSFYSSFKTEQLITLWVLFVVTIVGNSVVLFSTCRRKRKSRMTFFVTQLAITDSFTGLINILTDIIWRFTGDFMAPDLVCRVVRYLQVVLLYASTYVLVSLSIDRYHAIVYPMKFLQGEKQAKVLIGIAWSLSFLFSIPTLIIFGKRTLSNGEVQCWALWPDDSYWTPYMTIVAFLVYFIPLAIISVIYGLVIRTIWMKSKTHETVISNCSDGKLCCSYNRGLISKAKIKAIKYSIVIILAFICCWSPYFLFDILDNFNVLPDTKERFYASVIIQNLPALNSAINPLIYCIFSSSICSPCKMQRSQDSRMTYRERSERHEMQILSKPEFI
Procedure, shortened: (§1)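 HEK293 cells stably expressing mouse NPSR, grown in DMEM/10% FBS/2 mM glutamine/hygromycin at 37 °C, 5% CO2. Seeded 50,000 cells/well on poly-D-lysine; next day loaded 30 min at 37 °C with 3 µM Fluo-4 AM, 2.5 mM probenecid, 0.01% pluronic acid. Read in HBSS/20 mM HEPES/probenecid/Brilliant Black at ≈22 °C on FlexStation; peak fluorescence change as % baseline; logistic fit; ≥4 experiments in duplicate.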

Neuropeptide S receptor = biological target: T2, Neuropeptide S receptor (Mus musculus, UniProt Q8BZP8); assay: Agonist activity at mouse recombinant NPSR expressed in HEK293 cells assessed as calcium mobilization; type: functional, cell-based; procedure, shortened: as §1
T2 sequence (Q8BZP8 whole entry): T1 sequence (whole entry)

Structure (SMILES)	Emax [1]	EC50 (Neuropeptide S receptor)
CSCC[C@H](NC(=O)CNC(=O)[C@@H](NC(=O)[C@H](C)NC(=O)[C@@H](NC(=O)CNC(=O)[C@H](CC(N)=O)NC(=O)[C@H](CCCNC(=N)N)NC(=O)[C@H](Cc1ccccc1)NC(=O)[C@@H](N)CO)C(C)C)[C@@H](C)O)C(=O)N[C@@H](CCCCN)C(=O)N[C@@H](CCCCN)C(=O)N[C@H](C(=O)N[C@@H](CO)C(=O)N[C@@H](Cc1ccccc1)C(=O)N[C@@H](CCC(N)=O)C(=O)N[C@@H](CCCNC(=N)N)C(=O)N[C@@H](C)C(=O)N[C@@H](CCCCN)C(=O)N[C@@H](CO)C(=O)O)[C@@H](C)O	129%	
CSCC[C@H](NC(=O)[C@H](C)NC(=O)[C@@H](NC(=O)CNC(=O)[C@@H](NC(=O)CNC(=O)[C@H](CC(N)=O)NC(=O)[C@H](CCCNC(=N)N)NC(=O)[C@H](Cc1ccccc1)NC(=O)[C@@H](N)CO)C(C)C)[C@@H](C)O)C(=O)N[C@@H](CCCCN)C(=O)N[C@@H](CCCCN)C(=O)N[C@@H](C)C(=O)N[C@@H](CO)C(=O)N[C@@H](Cc1ccccc1)C(=O)N[C@@H](CCC(N)=O)C(=O)N[C@@H](CCCNC(=N)N)C(=O)N[C@@H](C)C(=O)N[C@@H](CCCCN)C(=O)N[C@@H](CO)C(=O)O (H-SFRNGVGTAMKKASFQRAKS-OH)	191%	15.1 nM
CSCC[C@H](NC(=O)CNC(=O)[C@@H](NC(=O)CNC(=O)[C@@H](NC(=O)CNC(=O)[C@H](CC(N)=O)NC(=O)[C@H](CCCNC(=N)N)NC(=O)[C@H](Cc1ccccc1)NC(=O)[C@@H](N)CO)C(C)C)[C@@H](C)O)C(=O)N[C@@H](CCCCN)C(=O)N[C@@H](CCCCN)C(=O)N[C@H](C(=O)N[C@@H](CO)C(=O)N[C@@H](Cc1ccccc1)C(=O)N[C@@H](CCC(N)=O)C(=O)N[C@@H](CCCNC(=N)N)C(=O)N[C@@H](C)C(=O)N[C@@H](CCCCN)C(=O)N[C@@H](CO)C(=O)O)[C@@H](C)O [NEUROPEPTIDE S] (H-SFRNGVGTGMKKTSFQRAKS-OH)	175%	9.12 nM
CSCC[C@H](NC(=O)CNC(=O)[C@@H](NC(=O)CNC(=O)[C@@H](NC(=O)CNC(=O)[C@@H]1CCCN1C(=O)[C@H](CCCNC(=N)N)NC(=O)[C@H](Cc1ccccc1)NC(=O)[C@@H](N)CO)C(C)C)[C@@H](C)O)C(=O)N[C@@H](CCCCN)C(=O)N[C@@H](CCCCN)C(=O)N[C@H](C(=O)N[C@@H](CO)C(=O)N[C@@H](Cc1ccccc1)C(=O)N[C@@H](CCC(N)=O)C(=O)N[C@@H](CCCNC(=N)N)C(=O)N[C@@H](C)C(=O)N[C@@H](CCCCN)C(=O)N[C@@H](CO)C(=O)O)[C@@H](C)O (H-SFRPGVGTGMKKTSFQRAKS-OH)		158 nM
CSCC[C@H](NC(=O)CNC(=O)[C@@H](NC(=O)C(C)(C)NC(=O)[C@@H](NC(=O)CNC(=O)[C@H](CC(N)=O)NC(=O)[C@H](CCCNC(=N)N)NC(=O)[C@H](Cc1ccccc1)NC(=O)[C@@H](N)CO)C(C)C)[C@@H](C)O)C(=O)N[C@@H](CCCCN)C(=O)N[C@@H](CCCCN)C(=O)N[C@H](C(=O)N[C@@H](CO)C(=O)N[C@@H](Cc1ccccc1)C(=O)N[C@@H](CCC(N)=O)C(=O)N[C@@H](CCCNC(=N)N)C(=O)N[C@@H](C)C(=O)N[C@@H](CCCCN)C(=O)N[C@@H](CO)C(=O)O)[C@@H](C)O (H-SFRNGV[Aib]TGMKKTSFQRAKS-OH)	14%	
CSCC[C@H](NC(=O)[C@H](C)NC(=O)[C@@H](NC(=O)[C@H](C)NC(=O)[C@@H](NC(=O)CNC(=O)[C@H](CC(N)=O)NC(=O)[C@H](CCCNC(=N)N)NC(=O)[C@H](Cc1ccccc1)NC(=O)[C@@H](N)CO)C(C)C)[C@@H](C)O)C(=O)N[C@@H](CCCCN)C(=O)N[C@@H](CCCCN)C(=O)N[C@@H](C)C(=O)N[C@@H](CO)C(=O)N[C@@H](Cc1ccccc1)C(=O)N[C@@H](CCC(N)=O)C(=O)N[C@@H](CCCNC(=N)N)C(=O)N[C@@H](C)C(=O)N[C@@H](CCCCN)C(=O)N[C@@H](CO)C(=O)O (H-SFRNGVATAMKKASFQRAKS-OH)	69%	
